Results on one compound are retold here after ChEMBL document CHEMBL4138133, “2,3-Dihydro-3β-methoxy Withaferin-A Protects Normal Cells against Stress: Molecular Evidence of Its Potent Cytoprotective Activity” (J Nat Prod, 2017).

The structures appear in SMILES notation. Calls of active or inactive are those of the source. The calls are words filed in the database; no cut-off is given here.

For data set [1], the system named is TIG-3. Nature of the data set: Cytoprotective activity against etoposide-induced stress in human TIG3 cells assessed as increase in cell survival pretreated with etoposide for 24 hrs followed by compound addition measured after 2 days by crystal violet staining based assay. It counts as functional.
The target in data set [2] is T1, MAP kinase p38 (Homo sapiens) (UniProt O15264+Q15759+Q16539+P53778). The data set can be described thus: Induction of p38 MAPK phosphorylation at Thr180/Tyr182 residues in H2O2 treated human TIG3 cells at 0.6 uM pretreated with H2O2 for 2 hrs followed by compound addition by immunoblot analysis. An outline of the steps:
(§1)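 TIG-3 cells stressed with H2O2 (500 μM, 2 h), then recovered in medium containing 0.3 or 0.6 μM compound. Lysed in NP40 buffer; 10−20 μg protein immunoblotted for pAkt Ser473, p-p38 Thr180/Tyr182, p-p44/42 Thr202/Tyr204, β-catenin, survivin, Bcl-2 or full-length PARP-1. Triplicate experiments.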
A general note: In western blotting, separated proteins are transferred to a membrane and probed.

Data set [3] relates to TIG-3. The data set can be described thus: Cytotoxicity against human TIG3 cells assessed as inhibition of colony formation by crystal violet staining based assay. The class given is cell-based. An outline of the steps: (§2)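 500 cells/well seeded, cultured about 2 weeks with medium (control or compound-supplemented) renewed every fourth day; colonies fixed, stained, counted; triplicates, Student's t test.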

Data set [4] deals with TIG-3. The data set can be described thus: Cytotoxicity against human TIG3 cells assessed as decrease in ROS generation at 1.5 to 3 uM after 48 hrs. It counts as cell-based. As to conditions: tig-3, 48 h.
Data set [5] deals with TIG-3. Nature of the data set: Decrease in keap1 expression level in human TIG3 cells at 0.3 to 3 uM by immunoblot analysis. It counts as ADME, cell-based. Conditions: tig-3, 3 µM. An outline of the steps: (§3)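 TIG-3 cells treated with compound, lysed in NP40 buffer (centrifuged 20 min, 4 °C); 10−20 μg protein immunoblotted for indicated proteins; band quantitation from three independent experiments, Student's t or Mann−Whitney test.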

Data set [6] deals with Mitogen-activated protein kinase 3 (Homo sapiens) (UniProt P27361). The data set can be described thus: Induction of ERK1 phosphorylation at Thr202 residues in H2O2 treated human TIG3 cells at 0.6 uM pretreated with H2O2 for 2 hrs followed by compound addition by immunoblot analysis. An outline of the steps:
as §1

The subject of data set [7] is TIG-3. The data set can be described thus: Cytoprotective activity against H2O2-induced oxidative stress in human TIG3 cells assessed as decrease in protein disulfide isomerase expression level at 0.6 uM pretreated with H2O2 for 2 hrs followed by compound addition by immuno fluorescence staining based analysis. It counts as functional, cell-based. An outline of the steps:
(§4)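 TIG-3 fibroblasts (DMEM, 10% FBS, 37 °C) stressed with H2O2 (500 μM, 2 h) or UV (50 mJ/cm2), then recovered in compound-supplemented medium. Cells fixed in chilled absolute methanol and immunostained for the marker. Images taken by fluorescence microscopy and staining intensity quantified. Triplicate experiments.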

Data set [8] relates to TIG-3. The data set can be described thus: Induction of oxidative stress in human TIG3 cells assessed as increase in CARF expression level at 0.6 uM by immunoblot analysis. It counts as cell-based. As to conditions: tig-3, 0.6 µM. The gist of the method:
as §3

The subject of data set [9] is TIG-3. Nature of the data set: Cytoprotective activity against H2O2-induced oxidative stress in human TIG3 cells assessed as decrease in gammaH2AX level at 0.6 uM pretreated with H2O2 for 2 hrs followed by compound addition by immuno fluorescence staining based analysis. It counts as functional, cell-based. The gist of the method: as §4
The subject of data set [10] is TIG-3. Nature of the data set: Induction of oxidative stress in human TIG3 cells assessed as increase in p53 expression level at 0.6 uM by immunoblot analysis. It counts as cell-based. Conditions: tig-3, 0.6 µM. The gist of the method:
as §3

For data set [11], the system named is WI-38. Nature of the data set: Cytotoxicity against human WI38 cells assessed as inhibition of colony formation by crystal violet staining based assay. It counts as cell-based. The gist of the method: as §2
The test system of data set [12] is WI-38. The data set can be described thus: Cytotoxicity against human WI38 cells assessed as reduction in cell viability at 1 to 10 uM after 72 hrs. The class given is cell-based. Conditions: wi-38, 72 h. An outline of the steps:
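Normal fibroblasts in DMEM/10% FBS at 37 °C given 0.15 to 50 μM compound for 48 or 72 h; viability determined; triplicate, mean ± SEM.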

Data set [13] relates to TIG-3. Nature of the data set: Cytotoxicity against human TIG3 cells assessed as induction of morphological changes at 0.3 to 1.5 uM after 48 hrs by phase contrast microscopy. It counts as cell-based. Conditions: tig-3, 48 h. The gist of the method:
(§5)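 Phase-contrast microscopy of morphology of control and treated normal human TIG-3 fibroblasts.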

Data set [14] concerns TIG-3. Nature of the data set: Cytotoxicity against human TIG3 cells assessed as induction of senescence at 70 to 72 population doubling at 0.5 uM. Conditions: tig-3, 0.5 µM. It counts as cell-based.
The test system of data set [15] is TIG-3. The data set can be described thus: Cytoprotective activity against H2O2-induced oxidative stress in human TIG3 cells assessed as decrease in phosphorylated ATM level at 0.6 uM pretreated with H2O2 for 2 hrs followed by compound addition by immuno fluorescence staining based analysis. It counts as functional, cell-based. The gist of the method: as §4

For data set [16], the target named is Mitogen-activated protein kinase 3 (Homo sapiens) (UniProt P27361). Nature of the data set: Induction of ERK1 phosphorylation at Thr202 residues in UV-irradiated human TIG3 cells using 50 mJ/cm2 of UV radiations followed by compound addition by immuno fluorescence staining based analysis. An outline of the steps:
as §4

For data set [17], the target named is T1, MAP kinase p38 (Homo sapiens). The data set can be described thus: Induction of p38 MAPK phosphorylation at Thr180/Tyr182 residues in UV-irradiated human TIG3 cells using 50 mJ/cm2 of UV radiations followed by compound addition by immuno fluorescence staining based analysis. The gist of the method:
as §4

For data set [18], the system named is TIG-3. Nature of the data set: Decrease in Nrf2 expression level in human TIG3 cells at 0.3 to 3 uM by immunoblot analysis. The class given is ADME, cell-based. Conditions: tig-3, 3 µM. An outline of the steps: as §3
The test system of data set [19] is TIG-3. Nature of the data set: Cytoprotective activity against UV irradiation-induced stress in human TIG3 cells assessed as increase in cell survival irradiated with 50 mJ/cm2 of UV radiations followed by compound addition measured after 2 days by crystal violet staining based assay. It counts as functional.
For data set [20], the system named is TIG-3. The data set can be described thus: Cytotoxicity against human TIG3 cells assessed as cell death at 0.6 uM. It counts as cell-based. As to conditions: tig-3, 0.6 µM. An outline of the steps:
as §5

Data set [21] has as its target Mitogen-activated protein kinase 1 (Homo sapiens) (UniProt P28482). The data set can be described thus: Induction of ERK2 phosphorylation at Tyr204 residues in UV-irradiated human TIG3 cells using 50 mJ/cm2 of UV radiations followed by compound addition by immuno fluorescence staining based analysis. An outline of the steps:
as §4

Mitogen-activated protein kinase 3 (Homo sapiens), sequence (P27361 whole entry): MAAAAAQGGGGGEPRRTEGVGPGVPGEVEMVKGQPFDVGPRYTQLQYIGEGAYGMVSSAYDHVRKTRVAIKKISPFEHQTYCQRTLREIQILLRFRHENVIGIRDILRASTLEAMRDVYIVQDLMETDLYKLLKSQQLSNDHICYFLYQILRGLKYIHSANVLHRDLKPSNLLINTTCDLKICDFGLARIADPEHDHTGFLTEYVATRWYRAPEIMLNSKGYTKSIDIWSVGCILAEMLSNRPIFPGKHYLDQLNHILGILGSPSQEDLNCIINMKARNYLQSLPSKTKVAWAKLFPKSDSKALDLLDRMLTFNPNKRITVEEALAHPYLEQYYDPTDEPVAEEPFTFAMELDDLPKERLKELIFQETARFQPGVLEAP
Mitogen-activated protein kinase 1 (Homo sapiens), sequence (P28482 whole entry): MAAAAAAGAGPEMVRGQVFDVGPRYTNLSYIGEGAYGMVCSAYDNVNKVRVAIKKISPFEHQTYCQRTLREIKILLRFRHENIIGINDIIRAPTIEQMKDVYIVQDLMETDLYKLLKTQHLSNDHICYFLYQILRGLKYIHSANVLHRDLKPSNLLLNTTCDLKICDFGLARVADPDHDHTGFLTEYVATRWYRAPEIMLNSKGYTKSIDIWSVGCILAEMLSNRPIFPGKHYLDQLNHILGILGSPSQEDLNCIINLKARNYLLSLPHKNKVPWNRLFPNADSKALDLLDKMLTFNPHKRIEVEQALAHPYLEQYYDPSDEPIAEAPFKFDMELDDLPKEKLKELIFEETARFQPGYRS

Consider `CO[C@H]1CC(=O)[C@]2(C)[C@H]3CC[C@]4(C)[C@@H]([C@H](C)[C@H]5CC(C)=C(CO)C(=O)O5)CC[C@H]4[C@@H]3C[C@H]3O[C@]32[C@H]1O`, for which the Activity entry in the data set with TIG-3 [1] is “Dose-dependent effect”; in the data set with TIG-3 [3], “Non-Toxic”; in the data set on TIG-3 [4], “Non-Toxic”; in the data set on TIG-3 [5], “Non-Toxic”; with TIG-3 [8] it was “Non-Toxic”; in the data set with TIG-3 [10] it was “Non-Toxic”. Also, the Activity result in the data set on WI-38 [11] is “Non-Toxic”; in the data set on WI-38 [12], “Non-Toxic”; in the data set on TIG-3 [13], “Non-Toxic”; in the data set on TIG-3 [14], “Non-Toxic”; in the data set with TIG-3 [18] it was “Non-Toxic”; in the data set on TIG-3 [19], “Dose-dependent effect”. The Activity result with TIG-3 [20] was “Non-Toxic”. The result (in data set [2]; in data set [6]; in the data set with TIG-3 [7]; with TIG-3 [9]; in the data set on TIG-3 [15]; in data set [16]) was Active. The result in [17] and in data set [21] was Active.
